Experimental data: ChEMBL document CHEMBL1128668, “Synthesis of N,N'-substituted piperazine and homopiperazine derivatives with polyamine-like actions at N-methyl-D-aspartate receptors” (J Med Chem, 1995)

Legend:
Glutamate NMDA receptor [1] = assay: Ability to enhance [3H]MK-801 binding to NMDA receptors in rat forebrain membranes was calculated with respect to spermine; type: cell membranes, Membrane
Outline: (§1)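 Forebrains from adult male Sprague-Dawley rats (175–300 g) homogenized in 5 mM HEPES/4.5 mM Tris (pH 7.7). Membranes were washed extensively, including EDTA cycles, to remove endogenous glutamate, glycine and polyamines. About 100 μg protein was incubated with [3H]MK-801 (final 4–5 nM) and compound (1–1000 μM) for 2 h at room temperature under non-equilibrium conditions, then filtered over PEI-soaked GF/B. Nonspecific binding was taken with 100 μM phencyclidine. Efficacy is given as percent of the spermine-induced increase, ≥3 experiments.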

[2] = molecular target: T1, Glutamate NMDA receptor (Rattus norvegicus) (UniProt P35439+Q00959+Q00960+Q00961+Q62645+Q8VHN2+Q9R1M7); assay: Efficacy of compound in enhancing binding of [3H]MK-801 to NMDA receptors compared to spermine; type: protein-complex assay; outline: as §1
Glutamate NMDA receptor [3] = molecular target: Glutamate NMDA receptor
[4] = molecular target: T1, Glutamate NMDA receptor (Rattus norvegicus); assay: Efficacy in enhancing binding of [3H]- MK-801 to NMDA receptors compared to spermine; type: protein-complex assay; outline: as §1
Glutamate NMDA receptor [5] = assay: Inhibition of [3H]MK-801 binding to NMDA receptor by Conantokin-G (with a concentration range of 0.024-12.5 uM) stimulated by the compound at a concentration of 100 uM; type: protein-complex assay
Glutamate NMDA receptor [6] = assay: Inhibition of [3H]MK-801 binding to NMDA receptor by Conantokin-G (at a concentration range of 0.024-12.5 uM) stimulated by the compound at a concentration of 100 uM; type: protein-complex assay

NCCCNCCCCNCCCN [SPERMINE]
EC50 (Glutamate NMDA receptor [1]): 5.2 µM
Emax [2]: 100%
IC50 (Glutamate NMDA receptor [3]): 232 µM

NCCCCN1CCCN(CCCCN)CC1
EC50 (Glutamate NMDA receptor [1]): 37.5 µM
Emax [4]: 76%

NCCCC(=O)N1CCN(C(=O)CCCN)CC1
EC50 (Glutamate NMDA receptor [1]): 239 µM
Emax [4]: 45%

NCC(=O)N1CCN(C(=O)CN)CC1
EC50 (Glutamate NMDA receptor [1]): 96.5 µM
Emax [4]: 90%

NCCCN1CCN(CCCN)CC1
EC50 (Glutamate NMDA receptor [1]): 50.1 µM
Emax [4]: 80%

CNCCN1CCN(CCNC)CC1
EC50 (Glutamate NMDA receptor [1]): 64.5 µM
Emax [4]: 50%

C1CCN(CCCN2CCN(CCCN3CCCC3)CC2)C1
EC50 (Glutamate NMDA receptor [1]): 45.9 µM
Emax [4]: 64%

NCCN1CCCN(CCN)CC1
EC50 (Glutamate NMDA receptor [1]): 50.7 µM
Emax [4]: 43%

CN(C)CCCN1CCN(CCCN(C)C)CC1
EC50 (Glutamate NMDA receptor [1]): 36.8 µM
Emax [4]: 66%

NCCCN1CCCN(CCCN)CC1
EC50 (Glutamate NMDA receptor [1]): 24.4 µM
Emax [4]: 76%

NCCCCN1CCN(CCCCN)CC1
EC50 (Glutamate NMDA receptor [1]): 55.9 µM
Emax [4]: 71%

CNCCCN1CCN(CCCNC)CC1
EC50 (Glutamate NMDA receptor [1]): 35.3 µM
Emax [4]: 81%

CNCCCCN1CCN(CCCCNC)CC1
EC50 (Glutamate NMDA receptor [1]): 21.4 µM
Emax [4]: 68%
IC50 (Glutamate NMDA receptor [5]): 196 µM

CN(C)CCCCN1CCN(CCCCN(C)C)CC1
EC50 (Glutamate NMDA receptor [1]): 77.5 µM
Emax [4]: 84%

CN(C)CCN1CCN(CCN(C)C)CC1
EC50 (Glutamate NMDA receptor [1]): 112 µM
Emax [4]: 51%

NCC(=O)N1CCCN(C(=O)CN)CC1
EC50 (Glutamate NMDA receptor [1]): 18 µM
Emax [2]: 60%
IC50 (Glutamate NMDA receptor [6]): 307 µM
